# Tests used:
# U-937 [1] = assay: Growth inhibition of human U937 cells at 10 uM after 72 hrs by WST-8 reagent based MTT assay; assay type: functional; conditions: U-937, 72 h, read-out: GI
# Procedure, shortened: (§1)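 Single-concentration screen at 10 μM on K562 or U937 cells in RPMI1640 with 10% FBS, 5.0 × 10³ cells/well, settled 4 h, then 72 h exposure at 37 °C, 5% CO₂. WST-8/1-methoxyphenazinium reagent added for 1.5 h. A450 read with 650 nm correction. Growth given as % absorbance relative to vehicle control, averaged over three independent experiments.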
# U-937 [2] = assay: Cytotoxicity against human U937 cells after 72 hrs by WST-8 reagent based MTT assay; assay type: functional, cell-based; conditions: U-937, 72 h
# Procedure, shortened: (§2)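 K562 or U937 cells in RPMI1640 with 10% FBS, 5.0 × 10³ cells/well, settled 4 h at 37 °C, 5% CO₂. Exposed to compound for 72 h. Medium removed, then WST-8 reagent (5 mM WST-8, 0.2 mM 1-methoxyphenazinium salt, 150 mM NaCl) added for 1.5 h at 37 °C. Absorbance read at 450 nm, corrected at 650 nm, as % of vehicle control. IC50 from concentration–response curve fitting. Three independent experiments averaged.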
# K562 [3] = assay: Growth inhibition of human K562 cells at 10 uM after 72 hrs by WST-8 reagent based MTT assay; assay type: functional; conditions: K562, 72 h, read-out: GI; procedure, shortened: as §1
# K562 [4] = assay: Cytotoxicity against human K562 cells after 72 hrs by WST-8 reagent based MTT assay; assay type: functional, cell-based; conditions: K562, 72 h; procedure, shortened: as §2
structure (smiles),measurement,setting,value
COc1cc2c(Nc3ccc4sc(C(=O)Nc5c(C)cccc5Cl)cc4c3)ncnc2cc1OCCCN1CCOCC1,inhibition of growth at 10 µM,U-937 [1],56.2%
same,IC50,U-937 [2],9.09 µM
same,inhibition of growth at 10 µM,K562 [3],9.99%
COc1cc2c(Nc3ccc4sc(C(=O)Nc5c(C)cccc5Cl)cc4c3)ncnc2cc1OCCCN1CCCCC1,inhibition of growth at 10 µM,U-937 [1],75.7%
same,IC50,U-937 [2],4.34 µM
same,inhibition of growth at 10 µM,K562 [3],71.8%
same,IC50,K562 [4],4.01 µM
CCN(CCO)CCCOc1cc2ncnc(Nc3ccc4sc(C(=O)Nc5c(C)cccc5Cl)cc4c3)c2cc1OC,inhibition of growth at 10 µM,U-937 [1],76.9%
same,IC50,U-937 [2],4.25 µM
same,inhibition of growth at 10 µM,K562 [3],59.8%
same,IC50,K562 [4],8.97 µM
CCN(CC)CCCOc1cc2ncnc(Nc3ccc4sc(C(=O)Nc5c(C)cccc5Cl)cc4c3)c2cc1OC,inhibition of growth at 10 µM,U-937 [1],78%
same,IC50,U-937 [2],4.01 µM
same,inhibition of growth at 10 µM,K562 [3],72.5%
same,IC50,K562 [4],3.55 µM
COc1cc2c(Nc3ccc4sc(C(=O)Nc5c(C)cccc5Cl)cc4c3)ncnc2cc1OCCCN1CCN(C)CC1,inhibition of growth at 10 µM,U-937 [1],76%
same,IC50,U-937 [2],3.48 µM
same,inhibition of growth at 10 µM,K562 [3],51.2%
same,IC50,K562 [4],9.88 µM
COc1cc2c(Nc3ccc4sc(C(=O)Nc5c(C)cccc5Cl)cc4c3)ncnc2cc1OCCCN1CCCCC1C (stereo not drawn),inhibition of growth at 10 µM,U-937 [1],80.2%
same,IC50,U-937 [2],3.45 µM
same,inhibition of growth at 10 µM,K562 [3],84.2%
same,IC50,K562 [4],2.15 µM
Cc1nc(Nc2ccc3sc(C(=O)Nc4c(C)cccc4Cl)cc3c2)cc(N2CCOCC2)n1,inhibition of growth at 10 µM,U-937 [1],8.37%
same,inhibition of growth at 10 µM,K562 [3],13.9%
Cc1nc(Nc2ccc3sc(C(=O)Nc4c(C)cccc4Cl)cc3c2)cc(N2CCCCC2)n1,inhibition of growth at 10 µM,U-937 [1],20.6%
same,IC50,U-937 [2],20 µM
same,inhibition of growth at 10 µM,K562 [3],8.78%
Cc1nc(Nc2ccc3sc(C(=O)Nc4c(C)cccc4Cl)cc3c2)cc(N2CCN(C)CC2)n1,inhibition of growth at 10 µM,U-937 [1],40.6%
same,IC50,U-937 [2],15 µM
same,inhibition of growth at 10 µM,K562 [3],32.4%
same,IC50,K562 [4],17 µM
CCN1CCN(c2cc(Nc3ccc4sc(C(=O)Nc5c(C)cccc5Cl)cc4c3)nc(C)n2)CC1,inhibition of growth at 10 µM,U-937 [1],46.5%
same,IC50,U-937 [2],13.1 µM
same,inhibition of growth at 10 µM,K562 [3],33.9%
same,IC50,K562 [4],16.9 µM
Cc1nc(Nc2ccc3sc(C(=O)Nc4c(C)cccc4Cl)cc3c2)cc(N2CCN(CCO)CC2)n1,inhibition of growth at 10 µM,U-937 [1],37.1%
same,IC50,U-937 [2],13.7 µM
same,inhibition of growth at 10 µM,K562 [3],27.8%
same,IC50,K562 [4],21.9 µM
Cc1nc(Nc2ccc3sc(C(=O)Nc4c(C)cccc4Cl)cc3c2)cc(N2CCC(C)CC2)n1,inhibition of growth at 10 µM,U-937 [1],24.6%
same,IC50,U-937 [2],20.6 µM
same,inhibition of growth at 10 µM,K562 [3],20.5%
same,IC50,K562 [4],22.2 µM
Cc1nc(Nc2ncc(C(=O)Nc3c(C)cccc3Cl)s2)cc(N2CCN(CCO)CC2)n1 [DASATINIB],inhibition of growth at 10 µM,U-937 [1],37.2%
same,IC50,U-937 [2],13.6 µM
same,inhibition of growth at 10 µM,K562 [3],37.4%
same,IC50,K562 [4],12.8 µM

# Reference: ChEMBL document CHEMBL1938319, “Design, synthesis, and in vitro antiproliferative activity of novel Dasatinib derivatives” (Bioorg Med Chem Lett, 2012)
